# Results published in ChEMBL document CHEMBL3352281, “Canthin-6-one displays antiproliferative activity and causes accumulation of cancer cells in the G2/M phase” (J Nat Prod, 2014).
# Activity calls are given as the source filed them. The rule behind the calls is not given here.
# What was measured:
# [1] = tested on: PC-3; experiment: Induction of cell cycle arrest in human PC3 cells assessed as accumulation at G2/M phase at 40 uM incubated for 48 hrs by flow propidium iodide staining based flow cytometry (reference value: 20 +/- 0.6%); assay type: functional
# [2] = tested on: PC-3; experiment: Induction of apoptosis in human PC3 cells assessed as induction of procaspase-3 cleavage at 40 uM after 96 hrs by Western blot method; assay type: functional
# In short: (§1)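 Western blot: 40 000 cells/well exposed 2−4 days to 40 μM (HeLa 10 and 30 μM) or 0.2% DMSO. Lysed in Laemmli buffer, run on 12.5% SDS-PAGE, moved to nitrocellulose. Probed overnight at 4 °C with rabbit anti-caspase-3 (1/1000), then Alexa-488 secondary. β-Actin loading control; fluorescence read on a laser scanner.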
# [3] = Antiproliferative activity against human PC3 cells assessed as induction of cell death at 40 to 60 uM after 4 days; assay type: functional, PC-3
# In short: (§2)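 Cells seeded at 40 000 per well and grown at 37 °C, 5% CO2 with 10% FCS, 2 mM glutamine and penicillin-streptomycin (Ham's F12 for PC-3, RPMI for Jurkat, DMEM for HT-29, HeLa, C6, NIH-3T3). Compound added from a 50-fold solution in 10% DMSO; controls 0.2% DMSO. Quadruplicate wells trypsinized (Jurkat not) and counted in a Malassez chamber; mean ± SEM, n = 4.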
# [4] = tested on: C6; experiment: Induction of apoptosis in rat C6 cells assessed as induction of procaspase-3 cleavage at 40 uM after 48 hrs by Western blot method; assay type: functional, cell-based; in short: as §1
# [5] = tested on: HeLa; experiment: Induction of apoptosis in human HeLa cells assessed as induction of procaspase-3 cleavage at 10 uM after 48 hrs by Western blot method; assay type: functional; in short: as §1
# [6] = tested on: HT-29; experiment: Antiproliferative activity against human HT-29 cells assessed as inhibition of cell growth at 10 to 60 uM after 4 days; assay type: functional, cell-based; settings: HT-29, 96 h
# In short: (§3)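 Cell counting: 40 000 cells/well seeded and grown at 37 °C, 5% CO2 in medium with 10% FCS, 2 mM glutamine and penicillin-streptomycin (Ham's F12 for PC-3, RPMI for Jurkat, DMEM for the others). Compound added from a 50-fold stock in 10% DMSO; controls 0.2% DMSO. Quadruplicate wells trypsinized (Jurkat not) and counted in a Malassez chamber; mean ± SEM, n = 4.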
# [7] = Toxicity against human NHDF assessed as reduction in cell viability incubated for 3 days by MTT assay; assay type: cell-based; settings: NHDF cells
# In short: (§4)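 Normal human dermal fibroblasts kept 3 days in DMEM with 10% FCS at increasing concentrations up to 160 μM, DMSO-matched controls. MTT reduction read at 540 nm as percentage viability (mean ± SEM, n = 3), with microscopic morphology scoring.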
# [8] = tested on: PC-3; experiment: Reduction in mitotic spindles formation in human PC3 cells at 40 uM incubated for 48 hrs by tubulin immunofluorescence assay; assay type: functional; settings: PC-3, 48 h
# In short: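 Mitotic spindles: PC-3 in chamber slides (10 000/well), 2 days with 40 μM or 0.2% DMSO. Ethanol/glycine fixation, anti-β-tubulin 1/200 for 2 h at 37 °C, then Alexa 488 secondary. Mitotic cells scored by fluorescence microscopy in random fields; at least 6000−10 000 cells counted per group.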
# [9] = Toxicity against human NHDF assessed as cell viability up to 20 uM incubated for 3 days by MTT assay; assay type: cell-based; settings: NHDF cells, read-out: Activity; in short: as §4
# [10] = tested on: Jurkat; experiment: Induction of apoptosis in human Jurkat cells assessed as induction of procaspase-3 cleavage at 40 uM after 48 hrs by Western blot method; assay type: functional, cell-based; in short: as §1
# [11] = tested on: PC-3; experiment: Inhibition of DNA synthesis in human PC3 cells assessed as reduction in post-mitotic nuclei level at 40 uM pre-incubated for 30 hrs by immunofluorescence microscopy (reference value: 85%); assay type: functional; settings: PC-3, read-out: INH
# [12] = tested on: NIH3T3; experiment: Antiproliferative activity against mouse NIH/3T3 cells assessed as inhibition of cell growth at 40 uM after 4 days; assay type: functional, cell-based; in short: as §3
# [13] = Antiproliferative activity against mouse NIH/3T3 cells assessed as induction of cell death at 40 to 60 uM after 4 days; assay type: functional, NIH3T3; in short: as §2
# [14] = tested on: NIH3T3; experiment: Induction of apoptosis in mouse NIH/3T3 cells assessed as induction of procaspase-3 cleavage at 40 uM after 48 hrs by Western blot method; assay type: functional, cell-based; in short: as §1
# [15] = Toxicity against human NHDF assessed as cell viability at 160 uM incubated for 3 days by MTT assay; assay type: cell-based; settings: NHDF cells, read-out: Activity; in short: as §4
# [16] = Toxicity against human NHDF assessed as cell viability at 80 uM incubated for 3 days by MTT assay; assay type: cell-based; settings: NHDF cells, read-out: Activity; in short: as §4
# [17] = tested on: C6; experiment: Antiproliferative activity against rat C6 cells assessed as induction of cell death at 40 to 60 uM after 4 days; assay type: functional; in short: as §2
# [18] = tested on: HeLa; experiment: Antiproliferative activity against human HeLa cells assessed as inhibition of cell growth at 10 to 60 uM after 4 days; assay type: functional, cell-based; settings: 96 h; in short: as §3
# [19] = tested on: PC-3; experiment: Antiproliferative activity against human PC3 cells assessed as inhibition of cell growth at 40 uM after 4 days; assay type: functional, cell-based; in short: as §3
# [20] = tested on: Jurkat; experiment: Antiproliferative activity against human Jurkat cells assessed as inhibition of cell growth at 10 to 60 uM after 4 days; assay type: functional, cell-based; settings: 96 h; in short: as §3
# [21] = tested on: HeLa; experiment: Antiproliferative activity against human HeLa cells assessed as inhibition of cell growth at 40 uM after 2 days; assay type: functional; settings: 48 h, read-out: GI; in short: as §3
# [22] = tested on: Jurkat; experiment: Antiproliferative activity against human Jurkat cells assessed as induction of cell death at 40 to 60 uM after 4 days; assay type: functional; in short: as §2
# [23] = tested on: C6; experiment: Antiproliferative activity against rat C6 cells assessed as inhibition of cell growth at 10 to 60 uM after 4 days; assay type: functional, cell-based; settings: C6, 96 h; in short: as §3
# [24] = tested on: HT-29; experiment: Antiproliferative activity against human HT-29 cells assessed as inhibition of cell growth at 40 uM after 4 days; assay type: functional, cell-based; in short: as §3
# [25] = tested on: HeLa; experiment: Induction of apoptosis in human HeLa cells assessed as induction of procaspase-3 cleavage at 30 uM after 48 hrs by Western blot method; assay type: functional; in short: as §1
# [26] = tested on: PC-3; experiment: Inhibition of DNA synthesis in human PC3 cells assessed as reduction in BrdU incorporation at 40 uM pre-incubated for 30 hrs by Southern blotting method; assay type: functional
# In short: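 PC-3, 10^6 cells per flask, held 30 h at 40 μM or 0.2% DMSO, then 18 h BrdU labeling. Genomic DNA isolated by proteinase K/phenol-chloroform; 400 ng run on agarose, blotted to nitrocellulose, acid-denatured, probed with anti-BrdU and Alexa 647 secondary. Scanned signal normalized to ethidium bromide DNA fluorescence.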
# [27] = tested on: C6; experiment: Antiproliferative activity against rat C6 cells assessed as inhibition of cell growth at 40 uM after 4 days; assay type: functional, cell-based; in short: as §3
# [28] = tested on: Jurkat; experiment: Antiproliferative activity against human Jurkat cells assessed as inhibition of cell growth at 40 uM after 4 days; assay type: functional, cell-based; in short: as §3
# [29] = Antiproliferative activity against human PC3 cells assessed as inhibition of cell growth at 10 to 60 uM after 4 days; assay type: functional, cell-based; settings: PC-3, 96 h; in short: as §3
# [30] = Antiproliferative activity against mouse NIH/3T3 cells assessed as inhibition of cell growth at 10 to 60 uM after 4 days; assay type: functional, cell-based; settings: NIH3T3, 96 h; in short: as §3
# [31] = tested on: PC-3; experiment: Induction of apoptosis in human PC3 cells assessed as induction of procaspase-3 cleavage at 40 uM after 48 hrs by Western blot method; assay type: functional; in short: as §1
# [32] = tested on: HeLa; experiment: Antiproliferative activity against human HeLa cells assessed as inhibition of cell growth at 10 uM after 4 days; assay type: functional; settings: 96 h, read-out: GI; in short: as §3
# [33] = tested on: HT-29; experiment: Induction of apoptosis in human HT-29 cells assessed as induction of procaspase-3 cleavage at 40 uM after 48 hrs by Western blot method; assay type: functional; in short: as §1
# [34] = tested on: HT-29; experiment: Antiproliferative activity against human HT-29 cells assessed as induction of cell death at 40 to 60 uM after 4 days; assay type: functional; in short: as §2
# [35] = Toxicity against human NHDF assessed as cell viability at 40 uM incubated for 3 days by MTT assay; assay type: cell-based; settings: NHDF cells, read-out: Activity; in short: as §4
# [36] = tested on: PC-3; experiment: Induction of cell cycle arrest in human PC3 cells assessed as accumulation at G1 phase at 40 uM incubated for 48 hrs by propidium iodide staining based flow cytometry (reference value: 57.8 +/- 0.6%); assay type: functional
# [37] = tested on: PC-3; experiment: Induction of cell cycle arrest in human PC3 cells assessed as accumulation at S phase at 40 uM incubated for 48 hrs by propidium iodide staining based flow cytometry (reference value: 21.6 +/- 0.2%); assay type: functional
compound,measurement,setting,value
O=c1ccc2nccc3c4ccccc4n1c23 [CANTHIN-6-ONE],Activity,[1],47.8%
same,fold change (FC),[2],7
same,Activity,[3],<=30%
same,Activity,[4],inactive
same,fold change (FC),[5],1.5
same,EC50,[6],15 µM
same,EC50 at 3 days,[7],115 µM
same,inhibition at 40 µM,[8],80%
same,viability at 72 h,[9],80%
same,Activity,[10],inactive
same,inhibition at 40 µM,[11],60%
same,growth inhibition (GI),[12],Active
same,Activity,[13],<=30%
same,Activity,[14],inactive
same,"viability at 72 h, 160 µM",[15],33%
same,"viability at 72 h, 80 µM",[16],64%
same,Activity,[17],<=30%
same,EC50,[18],5 µM
same,growth inhibition (GI),[19],Active
same,EC50,[20],15 µM
same,inhibition of growth at 40 µM,[21],> 90%
same,Activity,[22],<=30%
same,EC50,[23],15 µM
same,growth inhibition (GI),[24],Active
same,fold change (FC),[25],3.5
same,inhibition at 40 µM,[26],80%
same,growth inhibition (GI),[27],Active
same,growth inhibition (GI),[28],Active
same,EC50,[29],15 µM
same,EC50,[30],15 µM
same,fold change (FC),[31],2
same,inhibition of growth at 10 µM,[32],100%
same,fold change (FC),[33],2
same,Activity,[34],<=30%
same,"viability at 72 h, 40 µM",[35],80%
same,Activity,[36],38.1%
same,Activity,[37],13.3%
